The results in this text go back to ChEMBL document CHEMBL4425094, “Novel Benzo[a]quinolizidine Analogs Induce Cancer Cell Death through Paraptosis and Apoptosis” (J Med Chem, 2016).

pIC50: −log10 of the molar value. Some results are limits rather than exact numbers.

One assay has as its system K562. In words: Cytotoxicity against human K562 cells assessed as cell growth inhibition after 24 hrs by MTT assay. It is filed as functional, cell-based. The settings on record: K562, 24 h. The procedure, abridged: (§1)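 Cells seeded 24 h in RPMI 1640 + 10% FBS. RWPE-1 was kept in K-SFM with bovine pituitary extract and EGF. Cells then exposed to compounds for 24 h at 37 °C, 5% CO2, with DMSO vehicle and docetaxel as positive control. MTT added for 4 h, absorbance read at 570 nm. Triplicate runs, IC50 reported as mean of three experiments.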

For the next assay, the system named is MCF7. The experiment in a line: Cytotoxicity against human MCF7 cells assessed as cell growth inhibition after 24 hrs by MTT assay. In kind it is functional, cell-based. The settings on record: MCF7, 24 h. The procedure, abridged: as §1
Background: Formazan colour is commonly taken as a measure of viable cells.

The subject of the next assay is RWPE-1. The experiment in a line: Cytotoxicity against human RWPE1 cells assessed as cell growth inhibition after 24 hrs by MTT assay. In kind it is cell-based. Particulars: RWPE-1, 24 h. The procedure, abridged:
as §1

The next assay has as its system DU-145. The experiment in a line: Cytotoxicity against human DU145 cells assessed as cell growth inhibition after 24 hrs by MTT assay. In kind it is functional, cell-based. The settings on record: DU-145, 24 h. The procedure, abridged:
as §1

The next assay concerns PC-3. In words: Cytotoxicity against human PC3 cells assessed as cell growth inhibition after 24 hrs by MTT assay. In kind it is functional, cell-based. Particulars: PC-3, 24 h. The procedure, abridged:
as §1

The subject of the next assay is HeLa. The experiment in a line: Cytotoxicity against human HeLa cells assessed as cell growth inhibition after 24 hrs by MTT assay. It is filed as functional, cell-based. The procedure, abridged:
as §1

A further assay concerns MDA-MB-231. The experiment in a line: Cytotoxicity against human MDA-MB-231 cells assessed as cell growth inhibition after 24 hrs by MTT assay. It is filed as functional, cell-based. Particulars: MDA-MB-231, 24 h. The procedure, abridged: as §1

Usually pIC50 stands for the IC50 on a negative log10 scale, so that one unit is a factor of ten. As to `O=[N+]([O-])c1ccc([C@@H]2C[C@@H](O)C[C@H]3c4cc(OCc5ccccc5)c(OCc5ccccc5)cc4CCN23)cc1`, the pIC50 in the assay with K562, in the assay with MCF7, in the assay with RWPE-1, in the assay with DU-145, in the assay on PC-3 and in the assay with HeLa was below 4.70 throughout. Also, the negative logarithm of the IC50 (pIC50) with MDA-MB-231 is below 4.70.

In the case of `C[C@@H]1CC(=O)C[C@H]2c3cc(OCc4ccccc4)c(OCc4ccccc4)cc3CCN12` (relative stereo), the pIC50 in the assay with K562 is below 4.70; with MCF7, 5.65; with DU-145, 5.37; with PC-3, 5.64; with HeLa, 5.52; with MDA-MB-231 it was 5.60.

In the case of `C[C@@H]1C[C@H](O)C[C@H]2c3cc(OCc4ccc(Br)cc4)c(OCc4ccc(Br)cc4)cc3CCN12`, the pIC50 in the assay on K562 was 5.50; in the assay with RWPE-1, 5.54; in the assay with HeLa, 5.54; with MDA-MB-231, 5.65.

Regarding `CCC[C@@H]1C[C@@H](O)/C=C\C(CC)[C@H]2c3cc(OCc4ccccc4)c(OCc4ccccc4)cc3CCN12` (stereo partly specified), the results for the negative logarithm of the IC50 (pIC50) in the assay with K562, in the assay with HeLa and with MDA-MB-231 were 5.25, 5.46 and 5.57, respectively.

With `C[C@@H]1C[C@H](O)C[C@H]2c3cc(OCc4cc(F)cc(F)c4)c(OCc4cc(F)cc(F)c4)cc3CCN12`, the negative-log IC50 (pIC50) is 5.64 in the assay with K562, 5.52 with HeLa and 5.50 in the assay on MDA-MB-231.

On to `C[C@@]1(O)C[C@@H](c2ccccc2)N2CCc3cc(OCc4ccccc4)c(OCc4ccccc4)cc3[C@@H]2C1`, for which the negative logarithm of the IC50 (pIC50) in the assay on K562 is 5.70; in the assay on MCF7 it was 5.04; with RWPE-1 it was 5.69; with DU-145, 4.94; in the assay on HeLa, 5.18; with MDA-MB-231 it was 5.26.

With `CCC[C@@H]1C[C@@](C)(O)C[C@H]2c3cc(OCc4ccccc4)c(OCc4ccccc4)cc3CCN12`, the negative logarithm of the IC50 (pIC50) is 5.17 in the assay with K562, 5.20 in the assay on HeLa and 5.63 with MDA-MB-231.

`CCC[C@@H]1C[C@H](O)C[C@H]2c3cc(OCc4ccccc4)c(OCc4ccccc4)cc3CCN12`: the pIC50 is 5.41 in the assay on K562, 5.26 with HeLa and 5.17 with MDA-MB-231.

For `CC[C@@H]1C[C@H](O)C[C@H]2c3cc(OCc4ccccc4)c(OCc4ccccc4)cc3CCN12`, the negative logarithm of the IC50 (pIC50) is 5.42 with K562; 5.52 with MCF7; 5.47 in the assay on DU-145; 5.45 in the assay with PC-3; 5.28 in the assay with HeLa; 4.99 in the assay with MDA-MB-231.

Take `CCC[C@@H]1C[C@@H](O)C[C@H]2c3cc(OCc4ccccc4)c(OCc4ccccc4)cc3CCN12`: the pIC50 in the assay with K562 is 5.63; in the assay on HeLa it was 5.62; with MDA-MB-231, 5.59.

For the molecule `C[C@@H]1C[C@H](O)C[C@H]2c3cc(OCc4ccc(C(C)(C)C)cc4)c(OCc4ccc(C(C)(C)C)cc4)cc3CCN12`, the pIC50 was 5.54 in the assay on K562, 5.59 with HeLa and 5.84 with MDA-MB-231.

Consider `C[C@@H]1C[C@H](O)C[C@H]2c3cc(OCc4ccccc4)c(OCc4ccccc4)cc3CCN12`, for which the pIC50 with K562 is 5.49; with MCF7, 5.60; in the assay with DU-145, 5.71; in the assay on PC-3, 5.12; in the assay on HeLa, 5.97; in the assay with MDA-MB-231, 5.14.

Turning to `C[C@@H]1C[C@@](C)(O)C[C@H]2c3cc(OCc4ccccc4)c(OCc4ccccc4)cc3CCN12`, the negative logarithm of the IC50 (pIC50) in the assay on MCF7 was 5.86; in the assay with DU-145 it was 5.68; in the assay on PC-3 it was 5.59; with HeLa, 5.28; in the assay with MDA-MB-231 it was 5.19.

Turning to `CC1(C)C[C@@H](O)C[C@H]2c3cc(OCc4ccccc4)c(OCc4ccccc4)cc3CCN21` (relative stereo), the negative-log IC50 (pIC50) was 5.26 in the assay with K562, 5.14 with HeLa and 5.30 in the assay on MDA-MB-231.
